Most compounds without a hit are left out; they make up all but 3.1% or so of the library.
KCNQ1 act – potentiators or activators of human KCNQ1 potassium channel; P51787; CHO-K1 KCNQ1, thallium flux FluxOR fluorescence; hits give high values; B-score at 10 µM; 310,000 tested, 0.35% active;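 active = fluorescence ratio B-score, a plate-corrected score, at least three library SD, with initial intensity B-score within 5 SD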
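Assay system: CHO-K1 cells stably expressing KCNQ1. Medium: assay buffer for compound exposure, DMSO matched across wells. Timing: 37 °C overnight plating, 90-min dark dye load, 20-min compound pretreatment. Signal: kinetic FluxOR fluorescence, 10 s baseline plus 110 s post-stimulus.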
KCNK3 inh – human KCNK3 channel inhibition, primary screen | 340,000 tested, 0.84% active | O14649 | B-score at 10 µM | AID 602410 | CHO-KCNK3 thallium flux, FluxOR fluorescence; hits give low values;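 active = B-score under library mean minus 4 SD, starting fluorescence ratio at most library mean plus 5 SD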;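 also: more negative B-score means stronger inhibition of thallium flux through KCNK3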
hERG rescue – compounds protecting human hERG from proarrhythmic drug block; Q12809; CHO-hERG, FluxOR thallium flux, dofetilide IC70 present; activation (rescue from dofetilide block), less the hit threshold, % at 10 µM; 310,000 tested, 0.51% active;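 active = activation above the mean of controls blocked by dofetilide plus 5 SD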;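 also: thallium influx through hERG after potassium depolarization seen as dye fluorescence rise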
KCNQ1 block – blocks the human KCNQ1 potassium channel. P51787. CHO-K1 KCNQ1, FluxOR thallium flux fluorescence; hits give high values. B-score at 10 µM. 310,000 tested, 1.3% active;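 active = compounds whose thallium flux B-score, printed positive for inhibition, exceeds three library SD while starting fluorescence stays within three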;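 also: channel opened by potassium depolarization with thallium stimulus after 20 min compound exposure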
KCNK9 inh – inhibitors of human KCNK9 two-pore domain potassium channel | Q9NPC2 | HEK293 KCNK9, FluxOR thallium flux fluorescence; hits give low values | B-score at 10 µM | 310,000 tested, 1.2% active | AID 488922;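 active = ratio B-score over 3 SD below the library mean, with starting fluorescence within 5 SD of its mean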;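 also: negative B-score means less thallium flux so channel inhibition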
KCNK9 block conf – confirmation of human KCNK9 potassium channel inhibitors; HEK293 KCNK9 cells, FluxOR thallium flux fluorescence; 4,900 tested, 43% active; inhibition, % at 10 µM; AID 492992; shares compounds with KCNK9 inh;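 active = thallium signal inhibited by more than 5 SD of the compound-free buffer control wells, on both duplicate plates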
Kir21 sel – mouse Kir2.1 off-target activity of KCNK9 modulators | shares compounds with KCNK9 inh | Kir2.1 cells, FluxOR thallium flux fluorescence | inhibition, % at 10 µM | 4,900 tested, 4% active | AID 492993;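 active = thallium signal drop more than 5 SD beyond the mean of the no-compound control wells, seen in both duplicate plates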;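 also: signal is fluorescence rise after thallium addition divided by baseline fluorescence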
Target sequence (P35561 whole entry, looked up): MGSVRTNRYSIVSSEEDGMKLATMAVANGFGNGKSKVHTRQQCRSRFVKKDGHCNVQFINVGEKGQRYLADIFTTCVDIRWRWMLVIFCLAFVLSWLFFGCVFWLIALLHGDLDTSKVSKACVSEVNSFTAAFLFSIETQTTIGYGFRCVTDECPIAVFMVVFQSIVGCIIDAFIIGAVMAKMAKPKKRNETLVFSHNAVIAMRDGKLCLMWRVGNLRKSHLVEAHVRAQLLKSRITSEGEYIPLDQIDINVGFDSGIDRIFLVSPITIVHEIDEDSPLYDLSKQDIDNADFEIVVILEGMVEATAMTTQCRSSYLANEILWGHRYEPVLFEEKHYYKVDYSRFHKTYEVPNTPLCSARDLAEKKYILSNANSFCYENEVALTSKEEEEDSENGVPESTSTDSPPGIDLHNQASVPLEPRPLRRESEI
HEK293 Tl ctr – second check of KCNK9 modulator effects in non-induced HEK293 cells; 4,900 tested, 40% active; FluxOR thallium flux; inhibition, % at 10 µM; AID 492997; shares compounds with KCNK9 inh;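 active = thallium signal drop beyond 5 SD of the untreated control mean, on both duplicate plates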
KCNK3 inh conf – confirmation of human KCNK3 two-pore domain potassium channel inhibitors; 2,400 tested, 99% active; CHO-KCNK3 thallium flux, FluxOR fluorescence; 0% buffer, 100% carvedilol maximal block; shares compounds with KCNK3 inh; ratio percent of control, % at 10 µM; AID 651638;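 active = ratio percent of control, averaged over triplicates, above buffer control mean plus 5 SD, cut at about 64% in these data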;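 also: ratio is the fluorescence rise from min to max over baseline after thallium stimulus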
KCNK3 uninduced – counter-screen for KCNK3 inhibitors: effect in non-induced cells | shares compounds with KCNK3 inh | non-induced KCNK3 parental cells, FluxOR thallium flux; hits give low values | thallium flux ratio (lower = more inhibition) at 10 µM | 2,400 tested, 40% active;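 active = thallium flux ratio, averaged over three wells, more than 5 SD below the buffer control mean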;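 also: host cells are CHO cells without KCNK3 induction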
Large screens that a line does not name were inactive (follow-up assays come after a bar, where shown).

CCOC(=O)c1cc(NC(=O)Nc2ccc(Br)cc2)c(C)nc1C	none | KCNK9 block conf inactive | Kir21 sel inactive | HEK293 Tl ctr inactive
CCCN(CC(=O)Nc1ccccc1OC)C(=O)c1cc(-c2cccs2)nn1-c1ccccc1	none
Cc1cc2nc(-c3cc(N4CCOCC4)ccc3[N+](=O)[O-])ccn2n1	none
Cc1cccc(N2CCN(C(=O)CCC(=O)N3CC(C)Oc4ccc(C)cc43)CC2C)c1 (stereo not given)	none | KCNK9 block conf inactive | Kir21 sel inactive | HEK293 Tl ctr inactive
COC(=O)c1cc(C)sc1NC(=S)N1CCN(CCc2ccccc2)CC1	KCNK3 inh -10 | KCNK9 block conf inactive | Kir21 sel inactive | HEK293 Tl ctr inactive | KCNK3 inh conf 104 | KCNK3 uninduced inactive
CCOc1cc(-c2nc(-c3ccccc3)c(-c3cc([N+](=O)[O-])ccc3C)[nH]2)ccc1O	KCNK3 inh -9.65, KCNQ1 block 7, KCNK9 inh -12.3 | KCNK9 block conf 55.5% | Kir21 sel inactive | HEK293 Tl ctr inactive | KCNK3 inh conf 123.7 | KCNK3 uninduced 0.12
C(=N\N1CCN(Cc2ccccc2)CC1)/c1ccc(-c2ccccc2)cc1	none
Cc1ccc(C(C)NC(=O)/C(C#N)=C\c2c(C)[nH]c3ccccc23)cc1 (stereo not given)	none | KCNK9 block conf inactive | Kir21 sel inactive | HEK293 Tl ctr inactive
COC(=O)c1ccccc1NC(=O)CSc1nnc(-c2cccnc2)o1	none
COc1ccc(NC2CCCN(C(=O)CCc3cccc(Cl)c3)C2)cc1 (stereo not given)	none | KCNK9 block conf inactive | Kir21 sel inactive | HEK293 Tl ctr inactive
O=C(/C=C/c1cccc(C(F)(F)F)c1)Nc1cccc(C(F)(F)F)c1	KCNK3 inh -11, KCNQ1 block 9 | KCNK9 block conf inactive | Kir21 sel inactive | HEK293 Tl ctr inactive | KCNK3 inh conf 107 | KCNK3 uninduced 0.15
O=C(Nc1ccccc1)C1=C(O)CC(c2ccco2)CC1=Nc1ccccc1 (stereo not given)	KCNK9 inh -11.5 | KCNK9 block conf 27.0% | Kir21 sel inactive | HEK293 Tl ctr 36.0% | KCNK3 inh conf 114.7 | KCNK3 uninduced 0.155
C=CCOc1ccc(CN(C)CC(=O)Nc2ccccc2[N+](=O)[O-])cc1	KCNK3 inh -9.5 | KCNK9 block conf inactive | Kir21 sel inactive | HEK293 Tl ctr inactive | KCNK3 inh conf 99 | KCNK3 uninduced 0.16
O=C(OCC(=O)N(CCc1ccccc1)Cc1ccccc1)c1ccccc1O	KCNK3 inh -12, KCNQ1 block 8, KCNK9 inh -18 | KCNK9 block conf 74% | Kir21 sel inactive | HEK293 Tl ctr 39% | KCNK3 inh conf 118 | KCNK3 uninduced inactive
COc1ccccc1OCCCN1C(=O)C(=O)c2cccc(C)c21	KCNK3 inh -10, KCNK9 inh -12 | KCNK9 block conf 49% | Kir21 sel inactive | HEK293 Tl ctr inactive | KCNK3 inh conf 112 | KCNK3 uninduced inactive
Cc1ccc(N2C(=O)c3ccccc3C2Nc2ccc(S(=O)(=O)N3CCCCC3)cc2)nc1 (stereo not given)	KCNK3 inh -10, KCNK9 inh -11 | KCNK9 block conf inactive | Kir21 sel inactive | HEK293 Tl ctr 30% | KCNK3 inh conf 121 | KCNK3 uninduced 0.15
CC(C)Oc1cccc(C(=O)C2CCCN(C(=O)c3ccc4c(c3)OCO4)C2)c1 (stereo not given)	none | KCNK9 block conf inactive | Kir21 sel inactive | HEK293 Tl ctr inactive
CC(C)c1ccccc1NC(=O)COC(=O)c1c2c(nc3ccccc13)CCN(Cc1ccccc1)C2	KCNK3 inh -9.7, KCNK9 inh -12 | KCNK9 block conf 66% | Kir21 sel inactive | HEK293 Tl ctr inactive | KCNK3 inh conf 132 | KCNK3 uninduced 0.14
O=C(CSCC(=O)N1CCCc2ccccc21)Nc1nc(-c2ccccc2)cs1	KCNK3 inh -12, KCNK9 inh -17 | KCNK9 block conf 23% | Kir21 sel inactive | HEK293 Tl ctr inactive | KCNK3 inh conf 119 | KCNK3 uninduced 0.14
NCCc1c(-c2ccccc2)n(-c2ccccc2)c2ccccc12	KCNQ1 block 13, KCNK9 inh -9.88 | KCNK9 block conf 54.5% | Kir21 sel 62.5% | HEK293 Tl ctr 36.5% | KCNK3 inh conf 135.7 | KCNK3 uninduced inactive
Cc1cccc(C)c1NC(=O)c1ccc(-c2ccc(Cl)cc2Cl)o1	KCNK3 inh -9, KCNQ1 block 7, KCNK9 inh -16 | KCNK9 block conf 51% | Kir21 sel inactive | HEK293 Tl ctr 38% | KCNK3 inh conf 130 | KCNK3 uninduced 0.14
COc1ccc(O)c(/C=N/Nc2nc(C)cc(-c3ccccc3)n2)c1	KCNK3 inh -10, KCNK9 inh -15 | KCNK9 block conf 51% | Kir21 sel inactive | HEK293 Tl ctr 23% | KCNK3 inh conf 120 | KCNK3 uninduced 0.14
COc1ccccc1N(CC(=O)NCCSCc1cccc(C)c1)S(=O)(=O)c1ccccc1	KCNK3 inh -13, KCNQ1 block 9, KCNK9 inh -16 | KCNK9 block conf 48% | Kir21 sel inactive | HEK293 Tl ctr 28% | KCNK3 inh conf 105 | KCNK3 uninduced inactive
CCNC(=O)COc1ccc(-c2ccccc2)cc1	none
Cc1cc(NC(=O)CSc2ncnc3c2cnn3-c2cccc(Cl)c2)no1	none
CC(On1c(-c2ccccc2)nc2ccc(Cl)cc21)C(=O)O (stereo not given)	none
C=CCn1c(SCc2csc(C)n2)nc2sc3c(c2c1=O)CCC(C)C3 (stereo not given)	none | KCNK9 block conf inactive | Kir21 sel inactive | HEK293 Tl ctr inactive
CCOC(=O)N1CCN(c2nc(-c3cccs3)nc3ccccc23)CC1	KCNK3 inh -10, KCNK9 inh -8.9 | KCNK9 block conf inactive | Kir21 sel inactive | HEK293 Tl ctr inactive | KCNK3 inh conf 104 | KCNK3 uninduced 0.15
CC(C)Oc1cccc(C(=O)C2CCCN(C(=O)c3ccnn3C)C2)c1 (stereo not given)	KCNK3 inh -10 | KCNK9 block conf inactive | Kir21 sel inactive | HEK293 Tl ctr inactive | KCNK3 inh conf 98 | KCNK3 uninduced inactive
CCN(CC)C(=O)C1CCCN(c2ccc([N+](=O)[O-])cc2/C=N/NC(=O)c2cccc(Br)c2)C1 (stereo not given)	KCNK9 inh -12 | KCNK9 block conf 42% | Kir21 sel inactive | HEK293 Tl ctr 32% | KCNK3 inh conf 134 | KCNK3 uninduced 0.13
CCOC(=O)c1cc(C(=O)OCC)c2cc(Br)ccc2n1	none

Screens: PubChem BioAssay, Johns Hopkins Ion Channel Center
